# TAG inh = inhibitors of triacylglycerol accumulation, primary screen, cell-based, uHTS, fluorescence, H9c2. H9c2 cells, Nile Red lipid (TAG) fluorescence; cells loaded with 200 µM oleic acid. inhibition, % at 12.5 µM. 0.66% of 230,000 active. AID 651582, 2012;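 active = pattern-corrected inhibition of lipid staining of at least 50% with the nuclear-stain viability signal not falling by more than 50%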;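 also: 0% = DMSO wells and 100% = triacsin C control wells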
# ABHD5 PLIN5 PPI = ABHD5-PLIN5 interaction inhibitors, primary screen, cell lysate, split luciferase complementation, luminescence; Perilipin-5 (Homo sapiens) + 1-acylglycerol-3-phosphate O-acyltransferase ABHD5 (Homo …; Split G. princeps luciferase complementation, 4 h; inhibition, % at 4 µM; 0.78% of 360,000 active; AID 602281, 2012;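 active = inhibition above the mean inhibition across every tested compound plus 3 SD, cut at about 22% in these data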;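 also: 0% = DMSO only wells and the 100% control is not disclosed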
# Rad51 HR inh = human RAD51 strand exchange inhibitors, primary screen, biochemical, fluorescence; DNA repair protein RAD51 homolog 1 (Homo sapiens), Q06609; hRad51 DNA strand exchange, fluorescence dequenching; inhibition, % at 10 µM; 0.085% of 200,000 active; AID 1385, 2008;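 active = inhibition above 40% at the single screening dose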;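 also: 0% = DMSO control wells and 100% = blanks with heterologous ssDNA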
#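 Assay system: Human Rad51 nucleoprotein filaments preassembled on unlabelled ssDNA | Reagent: Donor/quencher-labelled 47-bp dsDNA substrate | Doses: One concentration, 10 µM final | Times: 37 °C 15-min filament assembly, 30-min compound preincubation, 15-min exchange | Technique: Fluorescein emission 520 nm, excitation 485 nm | Benchmarks: Plate control and blank wells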
# HIF activator = HIF pathway transcriptional activators, primary screen, cell-based, U2OS HRE-luciferase, luminescence. U2OS HRE-luciferase reporter; normalized: DMSO 0%, desferrioxamine 100%. activation, % at 7.5 µM (by protocol). 0.32% of 300,000 active;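 active = mean activation of at least 10% of the iron chelator positive control signal, with at least half of replicates also reaching 10%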
# FXN GAA850 act = FXN promoter activators, primary screen, cell-based, luciferase luminescence, HEK293 lucGAA850 | HEK293 lucGAA850 FXN promoter luciferase reporter, 24 h; percent of 10 µM SAHA response | activation, % at 6 µM | 0.56% of 360,000 active;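 active = activation above the average of all compounds screened plus 3 SD, cutoff fixed separately per campaign, cut at about 7.5% in these data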;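 also: 0% = DMSO wells and 100% = 10 µM SAHA wells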
# Hsp70 act = Hsp70 transcriptional activators, primary screen, cell-based, HeLa, Hsp70 promoter luciferase, luminescence, 10 µM; HeLa Hsp70 promoter luciferase reporter; scaled: vehicle 0, proteasome-inhibitor control 100%; activation, % at 10 µM; 0.04% of 200,000 active;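 active = activation above the mean across all tested compounds plus 3 SD, cutoff set per campaign, cut at about 5.5% in these data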;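 also: 100% = MG132 at 30 µM as the positive control and 0% = DMSO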
# ABHD5-PLIN5 conf = ABHD5-PLIN5 interaction inhibitors, confirmation, biochemical, luminescence; shares compounds with ABHD5 PLIN5 PPI; inhibition, % at 4 µM; 67% of 2,200 active; AID 651612, 2012; in the data active = inhibition above about 23%;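 also: 0% = DMSO vehicle wells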
# HNF4 split-luc = HNF4 dimerization inhibitors, counter-screen for ABHD5-PLIN5 interaction inhibitor project, biochemical, split-luciferase complementation, luminescence; 77% of 2,200 active; shares compounds with ABHD5 PLIN5 PPI; inhibition, % at 4 µM;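 active = mean inhibition across replicate wells exceeding the computed hit threshold, cut at about 13% in these data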;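 also: light from luciferase halves that rejoin when HNF4 fusion proteins dimerize; 0% = DMSO only wells and the 100% control is not given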
# Target sequence (P41235 whole entry, looked up, the tested form may be a part): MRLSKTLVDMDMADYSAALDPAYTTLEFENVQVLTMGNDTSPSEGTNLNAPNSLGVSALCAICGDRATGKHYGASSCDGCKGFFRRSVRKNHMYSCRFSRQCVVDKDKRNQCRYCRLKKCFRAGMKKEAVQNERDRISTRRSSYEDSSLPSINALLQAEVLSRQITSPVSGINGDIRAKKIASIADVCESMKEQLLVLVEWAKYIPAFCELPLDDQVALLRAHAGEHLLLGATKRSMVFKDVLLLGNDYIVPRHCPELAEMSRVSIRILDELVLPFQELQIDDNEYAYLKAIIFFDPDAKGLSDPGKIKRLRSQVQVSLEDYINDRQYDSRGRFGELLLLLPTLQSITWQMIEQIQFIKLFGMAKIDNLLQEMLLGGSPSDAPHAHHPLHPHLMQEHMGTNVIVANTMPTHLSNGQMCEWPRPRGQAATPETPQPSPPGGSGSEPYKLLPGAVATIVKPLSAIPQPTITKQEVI
# Starred values were filed as active, the others as inactive; . = no result shown. The list is not random: actives were taken first. Their share in the collection is about 1.9%.
SMILES,TAG inh,ABHD5 PLIN5 PPI,Rad51 HR inh,HIF activator,FXN GAA850 act,Hsp70 act,ABHD5-PLIN5 conf,HNF4 split-luc
O=C(Cn1c(=O)n(Cc2ccco2)c(=O)c2c3c(sc21)CCCC3)Nc1ccccc1,18,53*,.,0,0,0,24*,10
Cc1cc(C)c2sc(N(CCCN(C)C)C(=O)CN3C(=O)c4ccccc4C3=O)nc2c1,7,24*,7,-1,2,0,14,4
O=C(O)c1ccccc1NS(=O)(=O)c1cccc(C(F)(F)F)c1,.,4,0,-1,-2,0,.,.
COc1ccc(-n2sc3ccccc3c2=O)cc1,32,76*,.,.,-1,.,81*,120*
Cc1ccsc1CNc1ncnc2ccc(-c3c(C)noc3C)cc12,31,-6,.,.,1,.,.,.
COc1ccc(CC(=O)n2[nH]c(=O)cc(C)c2=O)cc1OC,9,42*,16,0,1,.,65*,87*
COc1ccc(CCNC(=O)Cc2cc3c(cc2[N+](=O)[O-])OCO3)cc1OC,-16,-2,.,.,1,.,.,.
Cc1ccsc1/C=N/NC(=O)CNC(=O)c1ccco1,17,-2,-8,1,0,0,.,.
O=S(=O)(/C(=C/c1ccc(C(F)(F)F)cc1)c1nc2ccccc2[nH]1)c1ccccc1,.,70*,0,-3,-5,3,104*,103*
Cc1nc2ccccc2n1CC(O)Cn1c2ccccc2c2ccccc21 (stereo unspecified),.,29*,-5,-1,-1,0,9,25*
COc1cccc(-c2sc3ccccc3c2-c2ccc(OCCN(C)C)cc2)c1,21,30*,.,.,-1,.,20,0
CCCCN(CCCNC(=O)c1ccc2c(c1)NC(=O)CN2C)c1ccccc1,11,70*,.,.,-1,.,52*,72*
O=C1Nc2ccccc2/C1=C/c1ccccc1Cl,.,27*,.,0,2,.,40*,26*
COc1cc(C(CCN2CCCC2)c2c(OC)cc(OC)c3c(C)cc(=O)oc23)cc(OC)c1OC (stereo unspecified),23,3,5,0,0,.,.,.
FC(F)(F)Oc1ccc(NC(=S)Nc2ccccc2N2CCOCC2)cc1,-2,-12,8,1,-1,.,.,.
Cc1cccc(N2CCN(C(=S)Nc3ccc4nc(N5CCN(C)CC5)cc(C)c4c3)CC2C)c1 (stereo unspecified),35,25*,6,-2,0,0,10,-4
CCC(C)(C)NC(=O)Cn1c(=O)oc2cc(S(=O)(=O)N3CC(C)CC(C)C3)ccc21 (stereo unspecified),.,-2,.,0,-1,.,.,.
CCN(CC)c1ccc(C(=C2C=CC(=[N+](CC)CC)C=C2)c2ccc(N(CC)CC)cc2)cc1,136,64*,.,.,-10,.,58*,58*
CCc1ccc(NC(=O)c2nc(S(=O)(=O)Cc3ccccc3)ncc2Cl)cc1,.,77*,.,-4,-9,.,89*,89*
CCOC(=O)Nc1ccc2c(c1)N(C(=O)CCN(CC)CC)c1ccccc1S2=O (stereo unspecified),.,23*,.,-2,7,.,21,78*
c1ccc(NC2=NCCN2CCC2CCCC2)cc1,23,-6,.,0,0,.,.,.
COc1ccc(NC(=O)c2sc3nc(N4CCOCC4)c4c(c3c2N)CC(C)(C)OC4)c(OC)c1,.,-3,.,0,0,.,.,.
CCn1cc(C(=O)N2CCCC(N3CCN(c4ccccc4C)CC3)C2)cn1 (stereo unspecified),.,7,.,0,1,.,.,.
O=C(O)/C=C/C(=O)c1ccc(O)cc1,1,86*,22,0,1,.,96*,104*
O=C(OCc1cn([C@H]2CN(C(=O)C3CCCCC3)[C@@H](c3ccc(Cl)cc3)C[C@@H]2O)nn1)c1ccccc1,-5,-17,.,.,0,.,.,.
SMILES,TAG inh,ABHD5 PLIN5 PPI,Rad51 HR inh,HIF activator,FXN GAA850 act,Hsp70 act,ABHD5-PLIN5 conf,HNF4 split-luc
CCc1sc(C(C2C(=O)CC(C)(C)CC2=O)C2C(=O)CC(C)(C)CC2=O)cc1[N+](=O)[O-],.,52*,4,0,3,0,101*,98*
CCn1c(=O)n(CC)c2cc(N3CCCC3)c(NC(=O)c3cccc(OC)c3)cc21,.,-7,.,0,2,.,.,.
C[C@H](CO)N1C[C@H](C)[C@@H](CN(C)CC2CCCCC2)Oc2c(NS(=O)(=O)c3ccc(F)cc3)cccc2C1=O,-13,-6,.,.,-2,.,.,.
COc1ccc(/C=C/c2cc(-c3ccc(C)cc3)o[n+]2C)cc1,.,28*,2,0,-9,0,44*,31*
O=[N+]([O-])c1ccc(N2N=C(c3ccco3)CC2c2ccccc2)cc1 (stereo unspecified),-5,29*,-89,-1,1,0,17,24*
Cc1nn(C)cc1/C=C/C(=O)c1ccccc1,.,7,-6,4,1,0,.,.
C/C(=N\NC(=O)CN1CCCCC1)c1cccc([N+](=O)[O-])c1,-2,-5,.,0,1,.,.,.
O=c1c2c3c(sc2n(CCN2CCCCC2)c(=O)n1Cc1ccco1)CCCCC3,.,7,-5,-1,2,-1,.,.
CN(C)CC(C(=O)c1ccccc1)c1ccccc1 (stereo unspecified),65*,31*,3,1,-4,0,13,100*
C=CCn1c(SC(F)F)nc2scc(-c3ccco3)c2c1=O,.,4,.,0,6,.,.,.
CSc1ccc(CN(C)C(=O)CNC(=O)c2ccc3c(c2)OCO3)cc1,-3,2,.,0,1,.,.,.
Cc1ccc(/C=N/NC(=O)c2ccc3ccccc3c2)s1,21,0,.,2,-2,.,.,.
COc1ccc(-n2sc3ccc(F)cc3c2=O)cc1,-17,86*,.,.,-2,.,93*,120*
CCCCn1c(SCC(=O)NCc2ccco2)nnc1-c1ccoc1C,-13,24*,-12,0,2,0,55*,28*

# Assay outcomes (PubChem BioAssay)
